Source: PubChem BioAssay
Hits are enriched below; roughly 2% of the tested compounds scored in any of these assays.
T cruzi inh = blocks replication of Trypanosoma cruzi; T. cruzi beta-gal in NIH3T3, luminescence, 90 h; inhibition, % (test concentration not listed); hit rate 1.4% among 300,000; AID 1885;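 active means mean inhibition across valid replicates above about 55%, limit read from the data; inconclusive means mean below that limit but half or more replicates reach it; inactive means mean below it, under half of replicates reach it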;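 further: signal also drops with host cell toxicity which is not excluded here; 0% = plate median of DMSO wells and 100% = zero luminescence signal; higher percent means less beta-gal luminescence so fewer parasites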
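System: Mouse NIH/3T3 fibroblasts infected with β-gal-expressing T. cruzi Tulahuen C4 | Quantity: NIH/3T3 cells, 5,000 per well | Reagent: 5000 reporter trypomastigotes per well | Dosing: Compound pinned at 50 nL/well, DMSO | Schedule: 3 h host attachment, then at least 90 h co-culture | Detection: GalScreen luminescence, 60 min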
HIF activator = HIF pathway transcriptional activation; U2OS HRE-luciferase reporter, luminescence; normalized: DMSO 0%, desferrioxamine 100%; AID 1910; activation, % at 7.5 µM (by protocol); hit rate 0.32% among 300,000;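 active means mean activation of at least 10% of the iron chelator positive control signal, with at least half of replicates also reaching 10%; inconclusive means mean and replicate majority disagree about reaching 10%; inactive means mean and most replicates under 10%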
ARNT-TACC3 inh = ARNT/TACC3 interaction disruption | inhibition, % at 9.99 µM | AID 623870 | Q9Y6A5 | AlphaScreen His-ARNT PAS-B/GST-TACC3 binding, luminescence; TACC3 fragment carries E629A point mutation | hit rate 0.66% among 390,000;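 active means mean inhibition of replicates at least 50% and at least half of replicates each reaching 50%; inconclusive means half or more replicates reach 50% but mean below 50%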;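 further: 0% = complete ARNT plus TACC3 wells and 100% = ARNT alone without TACC3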
AI-2 QS mod = modulators of Vibrio harveyi AI-2 quorum sensing system; Vibrio harveyi JMH597 AI-2 luminescence/OD600 ratio, 9 h; hits give low values; strain lacks LuxN and CqsS sensors; 0 = neutral-control median; activity change, % at 7.5 µM; hit rate 0.4% among 300,000; AID 2094; in the data active means activity change below about -75%, passing the limit was not always enough; inconclusive means no clear call, values can overlap the other calls;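 further: luminescence divided by OD600 gain over 9 h not by final OD600 alone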
ARNT Alpha ctr-1 = counter-screen for ARNT/TACC3 inhibitors: AlphaScreen artifacts; His-ARNT PASB-GST AlphaScreen artifact counter-screen, luminescence; shares compounds with ARNT-TACC3 inh; AID 651705; AC50, µM (top dose mostly 68 µM), without a hit: at the top dose activity change, negative = signal decrease; hit rate 50% among 1,200;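 active means every separate test run was called active for a drop in luminescence, with AC50 within twice the top valid dose, actives reach about 71 µM in these data; inconclusive means the separate test runs disagree in their calls; inactive means all runs inactive, including signal change in the wrong direction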
ARNT Alpha ctr-2 = produces AlphaScreen artifacts in ARNT-TACC3 counter-screen. hit rate 70% among 45. AC50, µM. shares compounds with ARNT-TACC3 inh. Dual-tagged His-ARNT PASB-GST AlphaScreen artifact counter-screen;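 active means luminescence drop, with half-maximal potency fitted within twice the sample's top valid dose, cut at about 70 µM in these data; inactive means the rest, including signal moving the wrong way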
The depositor's hits bear a star; [ ] = remark or other dose.

Cc1ccccc1CNc1nc(-c2ccccn2)nnc1-c1ccccc1 was read as ARNT Alpha ctr-1 3.05µM*.
For O=C(N[C@H]1CC[C@H](CCn2cc(-c3ccccn3)nn2)O[C@@H]1CO)c1ccccc1 the results were ARNT-TACC3 inh 74.3* and ARNT Alpha ctr-1 34.2µM*.
`CCOC(=O)c1ccc(OCCOc2ccccc2C)cc1` gave T cruzi inh -5.5, HIF activator 0.8, ARNT-TACC3 inh -3.1 and AI-2 QS mod 1.4.
Screening Cc1ccccc1-c1nc2cc(N)ccc2o1 returned T cruzi inh -11.1, HIF activator 1.3, ARNT-TACC3 inh -3.4 and AI-2 QS mod 16.5.
Screening COc1ccc(-c2[nH]ncc2/C=N\NC(=O)c2cccs2)cc1OC returned ARNT-TACC3 inh 51.2*, AI-2 QS mod 22.1 and ARNT Alpha ctr-1 -21.5%.
`CC1CCN(C(=O)COC(=O)c2ccc([N+](=O)[O-])o2)CC1` gave ARNT-TACC3 inh 17.6* and ARNT Alpha ctr-1 -4.5%.
For N/C(=N\OC(=O)c1ccc(Cl)cc1)c1ccccn1 the results were T cruzi inh 2.5, HIF activator -2.6, ARNT-TACC3 inh 0.2 and AI-2 QS mod 20.2.
O=C(Nc1cccc(F)c1)c1cccnc1NCCc1ccccc1 was read as T cruzi inh 23.3, HIF activator -0.3, ARNT-TACC3 inh active, AI-2 QS mod -19.5 and ARNT Alpha ctr-1 -3.7%.
Screening O=C(C[C@@H]1CC[C@H]2[C@@H](COC[C@@H](O)CN2Cc2cccc(C(F)(F)F)c2)O1)NCCc1ccncc1 returned ARNT-TACC3 inh -4.6.
O=C(C[C@H]1CC[C@@H]2NC[C@@H](O)COC[C@H]2O1)NC1Cc2ccccc2C1 was read as ARNT-TACC3 inh -0.6.
Screening COc1ccc(CN(C)C[C@@H]2Oc3c(NS(C)(=O)=O)cccc3C(=O)N([C@H](C)CO)C[C@H]2C)cc1 returned ARNT-TACC3 inh 10.9.
C[C@H](CO)N1C[C@H](C)[C@H](CN(C)S(=O)(=O)c2ccc(Cl)cc2)Oc2ccc(N(C)C)cc2C1=O was read as ARNT-TACC3 inh -34.6.
CC1CCN(S(=O)(=O)c2ccc3c(c2)oc(=O)n3CC(=O)NCc2ccc3c(c2)OCO3)CC1 was read as T cruzi inh 24.3, HIF activator 0.3, ARNT-TACC3 inh 2.7 and AI-2 QS mod -1.5.
`C[C@@H]1CCCCO[C@@H](CN(C)C(=O)Nc2cccc3ccccc23)[C@H](C)CN([C@@H](C)CO)C(=O)c2cc(NS(=O)(=O)c3cn(C)cn3)ccc2O1` gave ARNT-TACC3 inh 55.3* and ARNT Alpha ctr-1 10.5µM*.
Screening COCC#Cc1cnc2c(c1)C(=O)N([C@@H](C)CO)C[C@@H](C)[C@H](CN(C)S(=O)(=O)c1ccccc1)O2 returned ARNT-TACC3 inh -2.6.
For COCCC(=O)N1CCCC(C(=O)c2ccc(Oc3ccccc3)cc2)C1 (stereo not given) the results were T cruzi inh 5.2, HIF activator -0.3, ARNT-TACC3 inh 1.2 and AI-2 QS mod 8.9.
Screening O=C(N[C@H]1CC[C@@H](CCNC(=O)C2CCC2)O[C@H]1CO)c1ccccn1 returned ARNT-TACC3 inh 1.2.
`C[C@@H]1CN([C@@H](C)CO)C(=O)c2cc(NC(=O)C3CC3)ccc2O[C@H]1CN(C)CC1CCCCC1` gave ARNT-TACC3 inh -3.1.
COc1ccc(C(=O)Nc2ccc3c(c2)C(=O)N(C)C[C@H](OC)[C@H](C)CN(C(C)=O)[C@H](C)CO3)cc1 was read as ARNT-TACC3 inh -2.9.
Screening O=C(NCC1CCCO1)c1onc(CSc2ccc(F)cc2)c1C(=O)O (stereo not given) returned T cruzi inh -9.4, HIF activator -1.3, ARNT-TACC3 inh 23.6*, AI-2 QS mod 8.4 and ARNT Alpha ctr-1 -3.7%.
Screening COc1ccc(CNc2nc(-c3ccccn3)nnc2-c2ccccc2)cc1 returned ARNT Alpha ctr-1 1.71µM*.
Screening C[C@@H]1CCCCO[C@@H](CN(C)CC2CCCCC2)[C@@H](C)CN([C@@H](C)CO)C(=O)c2cc(NC(=O)c3ccccc3)ccc2O1 returned ARNT-TACC3 inh 10.5.
Screening c1ccc(-c2nnc(-c3ccccn3)nc2NCc2ccccn2)cc1 returned ARNT Alpha ctr-1 0.703µM*.
For CCCNC(=O)C[C@H]1CC[C@H]2[C@H](COc3ccc(NC(=O)c4cscn4)cc3C(=O)N2C)O1 the results were ARNT-TACC3 inh 1.5.
COCC(=O)Nc1ccc2c(c1)[C@@H]1C[C@@H](CC(=O)NCc3ccc(OC)cc3)O[C@H](CO)[C@@H]1O2 was read as ARNT-TACC3 inh 7.0.
For CCC(=O)N(C)C[C@@H]1Oc2cc(/C=C/c3ccccc3)ccc2S(=O)(=O)N([C@@H](C)CO)C[C@H]1C the results were ARNT-TACC3 inh -1.4.
COc1ccc(CCNC(=O)CSc2nnc(Cc3csc(N)n3)n2C)cc1OC was read as T cruzi inh -19.9, HIF activator -0.5, ARNT-TACC3 inh 28.2*, AI-2 QS mod 15.0 and ARNT Alpha ctr-1 -9.9%.
COc1cc(/C=N/NC(=O)CSc2n[nH]c(=O)[nH]c2=O)cc(OC)c1O was read as T cruzi inh -16.7, HIF activator 0.2, ARNT-TACC3 inh 56.7*, AI-2 QS mod 10.2 and ARNT Alpha ctr-1 -36.9%.
Screening O=S1(=O)N=C(N/N=C/c2ccccn2)c2ccccc21 returned T cruzi inh -6.7, HIF activator 4.2, ARNT-TACC3 inh 59.2*, AI-2 QS mod -85.7* and ARNT Alpha ctr-1 23.6µM*.
`Cc1ccc(-n2c(SCC(N)=O)nnc2-c2ccccn2)cc1` gave T cruzi inh -1.8, HIF activator -0.3, ARNT-TACC3 inh 54.7*, AI-2 QS mod 17.4 and ARNT Alpha ctr-1 -21.1%.
c1ccc(-c2cn(C[C@H]3CC[C@H](Cn4cc(-c5ccccn5)nn4)O3)nn2)nc1 was read as T cruzi inh -7.0, HIF activator -0.3, ARNT-TACC3 inh 72.0*, AI-2 QS mod 7.8 and ARNT Alpha ctr-1 7.78µM*.
For COc1ccc(NC(=O)N[C@H]2CC[C@H](CCn3cc(-c4ccccn4)nn3)O[C@@H]2CO)cc1 the results were ARNT-TACC3 inh 20.0* and ARNT Alpha ctr-1 36.4µM*.
O=C(CSc1nnc(-c2ccccn2)o1)Nc1ccccc1Cl was read as T cruzi inh 2.1, HIF activator -1.9, ARNT-TACC3 inh 75.3*, AI-2 QS mod 11.8 and ARNT Alpha ctr-1 -27.1%.
`CNC[C@@H]1Oc2ccc(NC(=O)CCCN(C)C)cc2C(=O)N([C@@H](C)CO)C[C@H]1C` gave ARNT-TACC3 inh 0.6.
